Experimental data from ChEMBL document CHEMBL1125247, “Muscarinic cholinergic agonists and antagonists of the 3-(3-alkyl-1,2,4-oxadiazol-5-yl)-1,2,5,6-tetrahydropyridine type. Synthesis and structure-activity relationships” (J Med Chem, 1991).

Experiments:
[1] = biological target: Muscarinic acetylcholine receptor; test: (§1) Agonist activity at muscarinic acetylcholine receptor in isolated guinea pig ileum.; assay type: functional, tissue-based, Cavia porcellus
[2] = biological target: Muscarinic acetylcholine receptor; test: In vitro binding affinity to muscarinic acetylcholine receptor site in rat brain assayed using [3H]oxotremorine-M as the radioligand.; assay type: tissue-based
[3] = biological target: Muscarinic acetylcholine receptor; test: In Vitro binding affinity to the muscarinic acetylcholine receptor site in rat brain by using [3H]QNB as the radioligand.; assay type: tissue-based
[4] = biological target: Muscarinic acetylcholine receptor (Rattus norvegicus) (UniProt P08482+P08483+P08485+P08911+P10980)
[5] = biological target: Muscarinic acetylcholine receptor M3 (Cavia porcellus) (UniProt Q8VH26); test: Antagonist activity at muscarinic acetylcholine receptor in isolated guinea pig ileum.; assay type: functional, tissue-based
Procedure, shortened: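 Isolated guinea pig ileum in tyrode solution; agonist dose-response curves built sequentially with 30-s contact time. Antagonist added to the tyrode 5 min before agonist responses were retested. K_B from regression analysis using at least four points, n = 4-8 per point.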

[6] = biological target: Muscarinic acetylcholine receptor (Cavia porcellus); test: Antagonist activity at muscarinic acetylcholine receptor in isolated guinea pig ileum.
[7] = biological target: Muscarinic acetylcholine receptor; test: as §1; assay type: functional, tissue-based, Cavia porcellus; remark: listed apart in the source
Procedure, shortened: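 Isolated ileum in Tyrode solution. Cumulative-free sequential agonist dose-response curves, 30-s contact time per dose. Contraction read out; EC50 derived from the curves. Efficacy expressed as percent of maximal contraction relative to the full agonist acetylcholine.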

[8] = biological target: Muscarinic acetylcholine receptor (Cavia porcellus); test: Antagonistic activity at muscarinic acetylcholine receptor in isolated guinea pig ileum.

Muscarinic acetylcholine receptor M3 (Cavia porcellus), sequence (Q8VH26 1-587): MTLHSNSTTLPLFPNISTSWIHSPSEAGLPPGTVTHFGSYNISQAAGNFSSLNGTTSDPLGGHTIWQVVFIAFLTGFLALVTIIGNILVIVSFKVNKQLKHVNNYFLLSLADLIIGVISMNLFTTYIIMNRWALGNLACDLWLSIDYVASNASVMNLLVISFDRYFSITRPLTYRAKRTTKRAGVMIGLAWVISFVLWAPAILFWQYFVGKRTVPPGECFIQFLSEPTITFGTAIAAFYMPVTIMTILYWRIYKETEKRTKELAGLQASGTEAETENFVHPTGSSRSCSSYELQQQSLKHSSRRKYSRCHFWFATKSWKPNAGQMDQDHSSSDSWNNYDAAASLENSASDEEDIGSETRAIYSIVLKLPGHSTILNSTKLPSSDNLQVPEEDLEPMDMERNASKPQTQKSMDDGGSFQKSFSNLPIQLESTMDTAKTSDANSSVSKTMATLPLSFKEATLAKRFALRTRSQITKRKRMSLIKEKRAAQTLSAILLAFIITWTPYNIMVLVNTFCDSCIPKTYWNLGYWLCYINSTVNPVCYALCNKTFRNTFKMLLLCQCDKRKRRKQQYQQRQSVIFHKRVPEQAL

Compound | EC50 [1] | IC50 [2] | IC50 [3] | Muscarinic agonist index [4] | Kb [5] | Kb [6] | Kb [8] | EC50 [7]
CCCCc1noc(C2=CCCNC2)n1 | 0.32 µM | 12.1 nM | 25.3 µM | 339 |  |  |  | 
CN1CCC=C(c2nc(C3CC3)no2)C1.O=C(O)C(=O)O | > 30 µM | 78 nM | 6.8 µM | 14 | 150 nM |  |  | 
CCCCc1noc(C2=CCCN(CC)C2)n1 | > 30 µM | 86.2 nM | 20.6 µM | 39 | 700 nM |  |  | 
Cc1nc(C2=CCCN(C)C2)no1.O=C(O)C(=O)O | > 30 µM | 955 nM | 401 µM | 68 |  | 8 µM |  | 
CN1CCC=C(c2nc(C3CCCCCC3)no2)C1.O=C(O)C(=O)O | > 30 µM | > 850 nM | 16 µM | < 3 | 160 nM |  |  | 
CCCCc1noc(C2CN3CCC2CC3)n1 (configuration not stated) |  | 58.5 nM | 1.5 µM | 4 | 70 nM |  |  | > 30 µM
CCCCc1noc(C2=CCC3CCC2N3C)n1 (configuration not stated) | > 30 µM | 181 nM | 8.9 µM | 8 | 220 nM |  |  | 
CN1CCC=C(c2nc(C3CCCC3)no2)C1.O=C(O)C(=O)O | > 30 µM | 102 nM | 10.8 µM | 15 | 1550 nM |  |  | 
CCCCc1noc(C2=CCC(C)N(C)C2)n1 (configuration not stated) | > 30 µM | 145 nM | 10.2 µM | 11 | 130 nM |  |  | 
CN1CCC=C(c2nc(C3CCC3)no2)C1.O=C(O)C(=O)O |  | 191 nM | 12.9 µM | 11 |  |  | 650 nM | > 30 µM
CCCCc1noc(C2=CC(C)CNC2)n1 (configuration not stated) | > 30 µM | 685 nM | 64.3 µM | 15 |  |  |  | 

More lines, main results first:

EC50 [1] | IC50 [2] | IC50 [3] | Muscarinic agonist index [4] | Kb [5] | Kb [6] | Kb [8] | Compound | EC50 [7]
0.032 µM | 12.3 nM | 41 µM | 540 |  |  |  | Cc1noc(C2=CCCN(C)C2)n1.O=C(O)C(=O)O | 
> 30 µM | 681 nM | 88 µM | 80 | 3380 nM |  |  | CCCc1nc(C2=CCCN(C)C2)no1.O=C(O)C(=O)O | 
> 30 µM | 286 nM | 9 µM | 5 | 200 nM |  |  | CN1CCC=C(c2nc(C(C)(C)C)no2)C1.O=C(O)C(=O)O | 
1.46 µM | 59.9 nM | 11 µM | 30 |  |  |  | CCCCCCCCc1noc(C2=CCCN(C)C2)n1.O=C(O)C(=O)O | 
> 30 µM | 182 nM | 15.8 µM | 14 | 200 nM |  |  | CC(C)c1noc(C2=CCCN(C)C2)n1.O=C(O)C(=O)O | 
0.72 µM | 144 nM | 41.5 µM | 47 |  |  |  | COCCc1noc(C2=CCCN(C)C2)n1.O=C(O)C(=O)O | 
1 µM | 7.8 nM | 11.3 µM | 235 |  |  |  | CN1CCC=C(c2nc(CC3CC3)no2)C1.O=C(O)C(=O)O | 
0.2 µM | 11 nM | 35.3 µM | 520 |  |  |  | CCc1noc(C2=CCCN(C)C2)n1.O=C(O)C(=O)O | 
> 30 µM | 954 nM | 156 µM | 26 |  | 5.75 µM |  | CCc1nc(C2=CCCN(C)C2)no1.O=C(O)C(=O)O | 
0.1 µM | 6.3 nM | 17.4 µM | 447 |  |  |  | CCCc1noc(C2=CCCN(C)C2)n1.O=C(O)C(=O)O | 
0.13 µM | 28.3 nM | 9.1 µM | 52 |  |  |  | CCCCCCCc1noc(C2=CCCN(C)C2)n1.O=C(O)C(=O)O | 
0.62 µM | 36.9 nM | 6.7 µM | 29 |  |  |  | CCCCCc1noc(C2=CCCN(C)C2)n1.O=C(O)C(=O)O | 
1.28 µM | 107 nM | 42.8 µM | 65 |  |  |  | CCOCCc1noc(C2=CCCN(C)C2)n1.O=C(O)C(=O)O | 
0.42 µM | 43.5 nM | 66.9 µM | 249 |  |  |  | COCc1noc(C2=CCCN(C)C2)n1.O=C(O)C(=O)O | 
0.15 µM | 14.1 nM | 15.8 µM | 181 |  |  |  | CCCCc1noc(C2=CCCN(C)C2)n1.O=C(O)C(=O)O | 
